Test results as given in article PMC4506215 (Nature, 2015).
Positions count from the first letter of the chain named.

Key:
[1] = biological target: T1, mutant AR (expressed in LNCaP) (Homo sapiens, UniProt P10275, T878A); assay: cell-based; type: binding
T1 sequence (P10275 1-920 T878A): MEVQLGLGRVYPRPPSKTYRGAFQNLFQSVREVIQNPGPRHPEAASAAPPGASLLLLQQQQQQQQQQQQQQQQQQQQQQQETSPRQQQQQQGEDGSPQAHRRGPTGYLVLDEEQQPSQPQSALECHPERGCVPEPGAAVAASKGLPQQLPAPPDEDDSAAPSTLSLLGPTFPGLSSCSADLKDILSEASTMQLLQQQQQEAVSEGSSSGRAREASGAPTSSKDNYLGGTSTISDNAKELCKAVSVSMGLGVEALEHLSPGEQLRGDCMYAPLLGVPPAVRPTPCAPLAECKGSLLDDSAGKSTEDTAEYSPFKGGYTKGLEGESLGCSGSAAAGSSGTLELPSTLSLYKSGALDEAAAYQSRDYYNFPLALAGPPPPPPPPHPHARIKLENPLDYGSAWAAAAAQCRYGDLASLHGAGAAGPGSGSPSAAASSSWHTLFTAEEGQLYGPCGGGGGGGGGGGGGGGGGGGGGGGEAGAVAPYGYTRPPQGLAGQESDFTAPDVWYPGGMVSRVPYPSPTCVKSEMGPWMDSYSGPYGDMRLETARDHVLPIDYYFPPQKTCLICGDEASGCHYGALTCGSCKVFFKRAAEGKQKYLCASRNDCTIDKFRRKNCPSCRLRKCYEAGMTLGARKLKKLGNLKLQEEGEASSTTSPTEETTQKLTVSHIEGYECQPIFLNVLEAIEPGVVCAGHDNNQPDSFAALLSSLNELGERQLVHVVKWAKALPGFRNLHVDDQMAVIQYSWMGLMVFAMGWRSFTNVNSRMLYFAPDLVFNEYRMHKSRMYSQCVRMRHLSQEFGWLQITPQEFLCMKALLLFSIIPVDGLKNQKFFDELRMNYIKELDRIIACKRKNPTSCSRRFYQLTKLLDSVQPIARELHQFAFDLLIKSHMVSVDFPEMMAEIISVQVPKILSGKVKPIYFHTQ

[2] = patients, wide interpatient variability; cited from earlier work
[3] = biological target: T2, SRD5A (Homo sapiens, UniProt P18405); assay: Conversion of [3H]-AD to 5α-reduced androgens in LAPC4 cells; type: cell-based; settings: up to 100 μM
T2 sequence (P18405 1-259): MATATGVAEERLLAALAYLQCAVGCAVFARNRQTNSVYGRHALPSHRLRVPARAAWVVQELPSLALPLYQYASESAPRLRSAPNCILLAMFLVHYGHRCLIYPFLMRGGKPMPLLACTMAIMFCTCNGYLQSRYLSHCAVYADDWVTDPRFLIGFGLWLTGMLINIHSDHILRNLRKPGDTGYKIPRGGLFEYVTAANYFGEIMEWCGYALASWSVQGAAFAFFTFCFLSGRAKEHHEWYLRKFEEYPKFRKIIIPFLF
In short: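 LAPC4 cells (IMDM, 10% FBS) seeded at 0.2 million/well for ~24 h, then given [3H]-AD mixed with unlabeled AD (final 100 nM, ~1,000,000 cpm/well) plus test compound at 37°C. Medium treated with β-glucuronidase (65°C, 2 h), extracted with ethyl acetate:isooctane (1:1), dried. Steroids separated by C18 reverse-phase HPLC, methanol/water gradient. Biological n=3; repeated three times.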

[4] = biological target: T3, wild-type AR (expressed in LAPC4) (Homo sapiens, UniProt P10275); assay: cell-based; type: binding
T3 sequence (P10275 1-920): T1 sequence (P10275 1-920 T878A) with A878T

[5] = system: metastatic CRPC; settings: cited from earlier work
[6] = system: LNCaP cells; assay: Cell proliferation assay, DHT-induced growth; type: cell-based; settings: DHT 0.5 nM, 2, 4 and 6 days
In short: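 LNCaP cells (0.1 million/mL) in phenol red-free RPMI-1640 with 10% charcoal-stripped FBS plus androgen and/or test compound. Medium changed every other day. Cells lysed after 2, 4 or 6 days; growth measured as DNA content by Hoechst fluorescence. Two-tailed Student's t-test.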

SMILES | IC50 [1] [nM] | Cmax [2] [nM] | effect on conversion from AD to 5α-reduced androgens [3] | IC50 [4] [nM] | survival in metastatic CRPC [5] | effect on DHT-stimulated cell growth [6]
C[C@]12CC[C@H](O)CC1=CC[C@@H]1[C@@H]2CC[C@]2(C)C(c3cccnc3)=CC[C@@H]12 [Abi, abiraterone] | 418 | ~1000 | no detectable effect | > 500 |  | 
CNC(=O)c1ccc2cc([C@@]3(O)CCn4cncc43)ccc2c1 [TAK-700] |  |  |  |  | failed to prolong survival | 
CNC(=O)c1ccc(N2C(=S)N(c3ccc(C#N)c(C(F)(F)F)c3)C(=O)C2(C)C)cc1F [enzalutamide] |  |  | no detectable effect |  |  | more potent than Abi
